Source: ChEMBL document CHEMBL3244238, “In search of anti-Trypanosoma cruzi drugs: new leads from a mouse model” (J Med Chem, 1977)
Calls of active or inactive are those of the source. The calls are words filed in the database; no cut-off is given here.

Tests used:
Trypanosoma cruzi [1] = test: Antitrypanosomal activity against Trypanosoma cruzi infected in albino CF1 mouse assessed as reduction in number of parasites in blood at 13 mg/kg/day, intramuscular treatment started on day 10 of infection up to day 14; assay type: functional; details: for inhibition in vivo at 13 mg/kg/day: im
Outline: (§1)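 Male CF1 albino mice (4-10 weeks) infected intraperitoneally with 50 000 Brazil-strain T. cruzi trypomastigotes in Hanks' balanced salt solution, pH 7.2. Dosing was intramuscular, twice daily, from day 10 to day 13 afternoon or day 14 morning. Vehicle was 0.1% Tween 80 + 0.5% hydroxyethylcellulose. Seven mice per dose; dose given as total salt weight. Parasites/mL blood counted from day-14 smears; % suppression versus vehicle controls.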

Trypanosoma cruzi [2] = test: Antitrypanosomal activity against Trypanosoma cruzi infected in albino CF1 mouse assessed as reduction in number of parasites in blood at 52 mg/kg/day, intramuscular treatment started on day 10 of infection up to day 14; assay type: functional; details: for inhibition in vivo at 52 mg/kg/day: im; outline: as §1
Trypanosoma cruzi [3] = test: Antitrypanosomal activity against Trypanosoma cruzi infected in albino CF1 mouse assessed as reduction in number of parasites in blood at 104 mg/kg/day, intramuscular treatment started on day 10 of infection up to day 14; assay type: functional; details: for inhibition in vivo at 104 mg/kg/day: im; outline: as §1
Trypanosoma cruzi [4] = test: Potency index, ratio of nifurtimox SD90 to compound SD90 for Trypanosoma cruzi infected in albino CF1 mouse assessed as reduction in number of parasites in blood; assay type: functional
Outline: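 Index = nifurtimox SD90 ÷ test-compound SD90. SD values were read graphically from log-probit plots of % parasitemia suppression versus dose (mg/kg/day) in intramuscularly treated, T. cruzi-infected CF1 mice. A lower SD level was used when SD90 was unattainable. For salts, doses were given by total weight, and the index was multiplied by the reciprocal of the base fraction.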

Trypanosoma cruzi [5] = test: Antitrypanosomal activity against Trypanosoma cruzi infected in albino CF1 mouse assessed as reduction in number of parasites in blood intramuscularly treated daily from day 10 of infection up to day 14; assay type: functional
Outline: (§2)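 Male CF1 albino mice (4-10 weeks) were infected ip with 50 000 Brazil-strain trypomastigotes in 0.2 mL Hanks' BSS, pH 7.2. Dosing was intramuscular, twice daily in 0.1% Tween 80/0.5% hydroxyethylcellulose, from day 10 through day 13 pm or day 14 am. Three fourfold-spaced doses were given, 7 mice per dose, with vehicle-only controls. Parasites/mL of blood were counted from day-14 smears.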

Trypanosoma cruzi [6] = test: Antitrypanosomal activity against Trypanosoma cruzi infected in albino CF1 mouse assessed as reduction in number of parasites in blood at 26 mg/kg/day, intramuscular treatment started on day 10 of infection up to day 14; assay type: functional; details: for inhibition in vivo at 26 mg/kg/day: im; outline: as §2
Trypanosoma cruzi [7] = test: Antitrypanosomal activity against Trypanosoma cruzi infected in albino CF1 mouse assessed as reduction in number of parasites in blood at 3.25 mg/kg/day, intramuscular treatment started on day 10 of infection up to day 14; assay type: functional; details: for inhibition in vivo at 3.25 mg/kg/day: im; outline: as §2
Mus musculus = test: Toxicity in albino CF1 mouse at 104 mg/kg/day, intramuscular treatment started on day 10 of trypanosomal infection up to day 14; assay type: organism-based; design: route intramuscular; details: in vivo, im

SMILES | inhibition (Trypanosoma cruzi [1]) | inhibition (Trypanosoma cruzi [2]) | inhibition (Trypanosoma cruzi [3]) | Ratio (Trypanosoma cruzi [4]) | also measured
Cc1cc(NCCCCCCNc2cc(C)nc3ccc(N)cc23)c2cc(N)ccc2n1 | inactive | inactive | inactive |  | 
COc1cc(NC(C)CCN)c2ncc(C)cc2c1.O=P(O)(O)O (stereo not drawn) |  |  |  | >9.2 | inhibition in vivo at 13 mg/kg/day (Trypanosoma cruzi [1]): 98%; SD90 (Trypanosoma cruzi [5]): <3.25 mg/kg; inhibition in vivo at 26 mg/kg/day (Trypanosoma cruzi [6]): 99%; inhibition in vivo at 3.25 mg/kg/day (Trypanosoma cruzi [7]): 92%
Nc1ccc(C(c2ccc(N)cc2)c2ccc(N)cc2)cc1 |  |  |  |  | inhibition in vivo at 104 mg/kg/day (Trypanosoma cruzi [3]): 52%; inhibition in vivo at 26 mg/kg/day (Trypanosoma cruzi [6]): 39%; inhibition in vivo at 3.25 mg/kg/day (Trypanosoma cruzi [7]): 43%
Nc1nc(/C=C/c2ccc([N+](=O)[O-])o2)no1 |  |  |  | 1.13 | SD90 (Trypanosoma cruzi [5]): 48.5 mg/kg; inhibition in vivo at 104 mg/kg/day (Trypanosoma cruzi [3]): 90%; inhibition in vivo at 26 mg/kg/day (Trypanosoma cruzi [6]): 91%; inhibition in vivo at 3.25 mg/kg/day (Trypanosoma cruzi [7]): 49%
COc1cc(NC(C)CCN)c2nc(C)ccc2c1.Cl.O (stereo not drawn) |  |  |  | 3.9 | inhibition in vivo at 13 mg/kg/day (Trypanosoma cruzi [1]): 86%; SD80 (Trypanosoma cruzi [5]): 10.5 mg/kg; inhibition in vivo at 26 mg/kg/day (Trypanosoma cruzi [6]): 82%; inhibition in vivo at 3.25 mg/kg/day (Trypanosoma cruzi [7]): 38%
CCCNCCCCCNc1cc(OC)cc2cccnc12.O=P(O)(O)O |  |  |  | 1.2 | inhibition in vivo at 13 mg/kg/day (Trypanosoma cruzi [1]): 54%; inhibition in vivo at 52 mg/kg/day (Trypanosoma cruzi [2]): 93%; SD90 (Trypanosoma cruzi [5]): 43.5 mg/kg; inhibition in vivo at 104 mg/kg/day (Trypanosoma cruzi [3]): 99%
COc1cc(NC(C)CCN)c2ncccc2c1.Cl (stereo not drawn) |  |  |  | 3.8 | inhibition in vivo at 13 mg/kg/day (Trypanosoma cruzi [1]): 80%; inhibition in vivo at 52 mg/kg/day (Trypanosoma cruzi [2]): 97%; SD90 (Trypanosoma cruzi [5]): 21.8 mg/kg; inhibition in vivo at 104 mg/kg/day (Trypanosoma cruzi [3]): 100%
COc1cc(NC(C)CCCN)c(OC)c2c(C)ccnc12.O=C(O)c1ccc(O)cc1O (stereo not drawn) | inactive | inactive | inactive |  | 
CCN(CC)CCCCCCNc1cc(OC)cc2c(C)ccnc12 | inactive |  |  | inactive | inhibition (Trypanosoma cruzi [6]): inactive; inhibition (Trypanosoma cruzi [7]): inactive
COc1cc(NC(C)CCN)c2ncccc2c1/N=N/c1ccc(C(=O)O)cc1 (stereo not drawn) |  |  |  | >4 | inhibition in vivo at 13 mg/kg/day (Trypanosoma cruzi [1]): 98%; inhibition in vivo at 52 mg/kg/day (Trypanosoma cruzi [2]): 99%; SD90 (Trypanosoma cruzi [5]): <3 mg/kg; inhibition in vivo at 104 mg/kg/day (Trypanosoma cruzi [3]): 100%
CCN(CC)CCCNc1cc(OC)c2nc(C)ccc2c1OC.O=C(O)c1ccc(O)cc1O | inactive | inactive | inactive |  | 
COc1cc(NC(C)CCCN)c(OC)c2c(C)cc(C)nc12 (stereo not drawn) | inactive | inactive | inactive |  | 
Cc1ccc(C[P+](c2ccccc2)(c2ccccc2)c2ccccc2)cc1.[Cl-] |  |  |  | 3.6 | SD80 (Trypanosoma cruzi [5]): 13 mg/kg; Activity (Mus musculus): Toxic; inhibition in vivo at 26 mg/kg/day (Trypanosoma cruzi [6]): 85%; inhibition in vivo at 3.25 mg/kg/day (Trypanosoma cruzi [7]): 80%
c1ccc(C2CN3CCSC3=N2)cc1 (stereo not drawn) | inactive | inactive | inactive |  | 
COc1cc(NCCCN2CCN(CCCNc3cc(OC)cc4cccnc34)CC2)c2ncccc2c1 | inactive | inactive | inactive |  | 
Nc1nc(N)c2cc(S(=O)(=O)c3ccc4ccccc4c3)ccc2n1 | inactive | inactive | inactive |  | 
NC1(C(=O)O)CCCC1 | inactive | inactive | inactive |  | 
Nc1ccc(C(c2ccc(N)cc2)c2ccc(N)cc2)cc1.O=C(O)c1cc2ccccc2c(Cc2c(O)c(C(=O)O)cc3ccccc23)c1O |  |  |  | 0.3 | SD50 (Trypanosoma cruzi [5]): 96 mg/kg
CC1CS(=O)(=O)CCN1/N=C/c1ccc([N+](=O)[O-])o1 (stereo not drawn) [NIFURTIMOX] |  |  |  | 1 | inhibition in vivo at 13 mg/kg/day (Trypanosoma cruzi [1]): 57%; inhibition in vivo at 52 mg/kg/day (Trypanosoma cruzi [2]): 92%; SD90 (Trypanosoma cruzi [5]): 41.5 mg/kg; inhibition in vivo at 104 mg/kg/day (Trypanosoma cruzi [3]): 99%
COc1cc(NC(C)CCN)c2nccc(C)c2c1 (stereo not drawn) | inactive | inactive | inactive | inactive | 
COc1c(NC(C)CCN)cc(OC)c2c(C)ccnc12 (stereo not drawn) | inactive | inactive | inactive | inactive | 
N=C(N)c1ccc(-c2ccc(-c3ccc(C(=N)N)cc3)o2)cc1 | inactive | inactive | inactive |  | 
CC(C)NCC1CCc2cc(CO)c([N+](=O)[O-])cc2N1 (stereo not drawn) | inactive | inactive | inactive |  | 
O=C(O)c1[nH]c(=O)[nH]c(=O)c1F | inactive | inactive | inactive |  | 
Nc1nc(N)c2c(n1)CCC(S(=O)(=O)c1ccc3ccccc3c1)C2 (stereo not drawn) | inactive | inactive | inactive |  | 
